ChEMBL document CHEMBL4616666, “Discovery of SHP2-D26 as a First, Potent, and Effective PROTAC Degrader of SHP2 Protein” (J Med Chem, 2020)

Experiments:
[1] = target: T1, von Hippel-Lindau disease tumor suppressor/Tyrosine-protein phosphatase non-receptor type 11 (Homo sapiens, UniProt Q06124+P40337); assay: Protac activity at VHL1/SHP2 in human KYSE520 cells assessed as induction of SHP2 degradation at 1 uM measured after 6 hrs by Western blot analysis relative to control; type: cell-based
How it was run: (§1)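 KYSE520 cells in RPMI 1640 + 10% FBS, 37 °C, 5% CO2, were exposed to degrader for 6 h. SHP2 was measured by Western blot and densitometry, with background-subtracted band normalized to net GAPDH band. Values are the average of three independent experiments.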

[2] = target: T1, von Hippel-Lindau disease tumor suppressor/Tyrosine-protein phosphatase non-receptor type 11; assay: Protac activity at VHL1/SHP2 in human KYSE520 cells assessed as induction of SHP2 degradation at 0.1 uM measured after 6 hrs by Western blot analysis relative to control; type: cell-based; how it was run: as §1

T1 sequence (P40337 whole entry partner): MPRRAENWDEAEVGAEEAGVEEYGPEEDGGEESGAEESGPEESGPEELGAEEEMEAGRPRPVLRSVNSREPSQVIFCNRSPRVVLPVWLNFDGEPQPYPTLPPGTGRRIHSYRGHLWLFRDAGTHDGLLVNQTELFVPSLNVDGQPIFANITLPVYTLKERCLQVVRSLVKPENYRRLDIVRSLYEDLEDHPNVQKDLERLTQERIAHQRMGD
T1 sequence (Q06124 2-593 limits assumed): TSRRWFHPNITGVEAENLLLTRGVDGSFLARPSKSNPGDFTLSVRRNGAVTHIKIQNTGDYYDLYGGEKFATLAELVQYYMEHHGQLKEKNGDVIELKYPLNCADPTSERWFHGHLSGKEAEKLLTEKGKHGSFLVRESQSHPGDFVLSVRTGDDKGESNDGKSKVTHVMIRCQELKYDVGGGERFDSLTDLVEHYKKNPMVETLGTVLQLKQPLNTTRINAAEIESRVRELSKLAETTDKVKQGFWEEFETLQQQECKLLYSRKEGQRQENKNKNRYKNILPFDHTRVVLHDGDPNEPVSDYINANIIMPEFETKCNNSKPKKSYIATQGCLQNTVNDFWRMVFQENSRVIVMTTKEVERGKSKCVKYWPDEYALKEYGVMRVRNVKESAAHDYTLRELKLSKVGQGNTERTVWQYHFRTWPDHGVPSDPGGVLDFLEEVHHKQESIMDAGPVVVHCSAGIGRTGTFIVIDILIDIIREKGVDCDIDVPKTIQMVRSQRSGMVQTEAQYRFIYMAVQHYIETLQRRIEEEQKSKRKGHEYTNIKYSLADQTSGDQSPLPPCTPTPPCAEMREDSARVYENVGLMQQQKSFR

Activity [1] [%]	Activity [2] [%]	Compound
> 95	> 95	Cc1ncsc1-c1ccc([C@H](C)NC(=O)[C@@H]2C[C@@H](O)CN2C(=O)[C@@H](NC(=O)CCCCCCCCCCCNC(=O)CCC(=O)Nc2cccc(Sc3ncc(N4CCC(C)(N)CC4)nc3N)c2Cl)C(C)(C)C)cc1
> 95	> 95	Cc1ncsc1-c1ccc([C@H](C)NC(=O)[C@@H]2C[C@@H](O)CN2C(=O)[C@@H](NC(=O)CCCCCCCCCCNC(=O)CCC(=O)Nc2cccc(Sc3ncc(N4CCC(C)(N)CC4)nc3N)c2Cl)C(C)(C)C)cc1
93	> 95	Cc1ncsc1-c1ccc([C@H](C)NC(=O)[C@@H]2C[C@@H](O)CN2C(=O)[C@@H](NC(=O)CCCCCCCCCCCNC(=O)CC(=O)Nc2cccc(Sc3ncc(N4CCC(C)(N)CC4)nc3N)c2Cl)C(C)(C)C)cc1 (single isomer, unassigned)
> 95	> 95	Cc1ncsc1-c1ccc([C@H](C)NC(=O)[C@@H]2C[C@@H](O)CN2C(=O)[C@@H](NC(=O)CCCCCCCCCCCNC(=O)CCCC(=O)Nc2cccc(Sc3ncc(N4CCC(C)(N)CC4)nc3N)c2Cl)C(C)(C)C)cc1 (single isomer, unassigned)
> 95	> 95	Cc1ncsc1-c1ccc([C@H](C)NC(=O)[C@@H]2C[C@@H](O)CN2C(=O)[C@@H](NC(=O)CCCCCCCCCCNC(=O)CC(=O)Nc2cccc(Sc3ncc(N4CCC(C)(N)CC4)nc3N)c2Cl)C(C)(C)C)cc1 (single isomer, unassigned)
> 95	> 95	Cc1ncsc1-c1ccc([C@H](C)NC(=O)[C@@H]2C[C@@H](O)CN2C(=O)[C@@H](NC(=O)CCCCCCCCCNC(=O)CC(=O)Nc2cccc(Sc3ncc(N4CCC(C)(N)CC4)nc3N)c2Cl)C(C)(C)C)cc1 (single isomer, unassigned)

More lines, now with the values behind:

Compound	Activity [1] [%]	Activity [2] [%]
Cc1ncsc1-c1ccc([C@H](C)NC(=O)[C@@H]2C[C@@H](O)CN2C(=O)[C@@H](NC(=O)CCNC(=O)CC(=O)Nc2cccc(Sc3ncc(N4CCC(C)(N)CC4)nc3N)c2Cl)C(C)(C)C)cc1	0	4
Cc1ncsc1-c1ccc([C@H](C)NC(=O)[C@@H]2C[C@@H](O)CN2C(=O)[C@@H](NC(=O)CCCCCCCCNC(=O)CC(=O)Nc2cccc(Sc3ncc(N4CCC(C)(N)CC4)nc3N)c2Cl)C(C)(C)C)cc1 (single isomer, unassigned)	80	81
Cc1ncsc1-c1ccc([C@H](C)NC(=O)[C@@H]2C[C@@H](O)CN2C(=O)[C@@H](NC(=O)CCCCCCCNC(=O)CC(=O)Nc2cccc(Sc3ncc(N4CCC(C)(N)CC4)nc3N)c2Cl)C(C)(C)C)cc1 (single isomer, unassigned)	14	20
Cc1ncsc1-c1ccc([C@H](C)NC(=O)[C@@H]2C[C@@H](O)CN2C(=O)[C@@H](NC(=O)CCCCCCNC(=O)CC(=O)Nc2cccc(Sc3ncc(N4CCC(C)(N)CC4)nc3N)c2Cl)C(C)(C)C)cc1 (single isomer, unassigned)	0	0
Cc1ncsc1-c1ccc([C@H](C)NC(=O)[C@@H]2C[C@@H](O)CN2C(=O)[C@@H](NC(=O)CCCCCNC(=O)CC(=O)Nc2cccc(Sc3ncc(N4CCC(C)(N)CC4)nc3N)c2Cl)C(C)(C)C)cc1 (single isomer, unassigned)	3	0
Cc1ncsc1-c1ccc([C@H](C)NC(=O)[C@@H]2C[C@@H](O)CN2C(=O)[C@@H](NC(=O)CCCCNC(=O)CC(=O)Nc2cccc(Sc3ncc(N4CCC(C)(N)CC4)nc3N)c2Cl)C(C)(C)C)cc1 (single isomer, unassigned)	6	13
Cc1ncsc1-c1ccc([C@H](C)NC(=O)[C@@H]2C[C@@H](O)CN2C(=O)[C@@H](NC(=O)CCCNC(=O)CC(=O)Nc2cccc(Sc3ncc(N4CCC(C)(N)CC4)nc3N)c2Cl)C(C)(C)C)cc1 (single isomer, unassigned)	7	9
